Reference: ChEMBL document CHEMBL1126804, “Mammalian topoisomerase II inhibitory activity of 1-cyclopropyl-6,8- difluoro-1,4-dihydro-7-(2,6-dimethyl-4-pyridinyl)-4-oxo-3-quinolinecarb oxylic acid and related derivatives” (J Med Chem, 1993)

Columns and labels:
[1] = biological target: DNA topoisomerase II (Homo sapiens, UniProt P11388+Q02880); experiment: Tested for inhibition of topoisomerase II isolated from HeLa cells by DNA-cleavage assay
Method in brief: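 HeLa topo II purified from late-log suspension cultures. Reactions were assembled at 4 °C in 50 mM Tris-Cl pH 7.9, 44 mM NaCl, 10 mM MgCl2, 0.5 mM ATP, 3'-32P-end-labeled pBR322 and 10 units enzyme, then run 20 min at 37 °C. SDS/KCl precipitation captured covalent complex, counted by scintillation.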

[2] = test system: P388; experiment: In vitro cytotoxicity against P388 murine leukemia cells in culture in a clonogenic assay after 1 hour exposure to drug; assay type: functional, cell-based; settings: Mus musculus, P388, 1 h

| SMILES | EC50 [1] | IC50 [2] |
| --- | --- | --- |
| NC1CCN(c2c(F)cc3c(=O)c(C(=O)O)cn(C4CC4)c3c2F)C1 (centres undefined) | 340 µM | – |
| Cc1cc(-c2c(F)cc3c(=O)c(C(=O)O)c(-c4ccccc4)n(C4CC4)c3c2F)cc(C)n1 | > 220 µM | – |
| Cc1cc(-c2c(F)cc3c(=O)c(C(=O)O)cn(CCF)c3c2F)cc(C)n1 | > 530 µM | – |
| O=C(O)c1cn(C2CC2)c2c(F)c(-c3cccnc3)c(F)cc2c1=O | 52 µM | – |
| Cc1cc(-c2c(F)cc3c(=O)c(C(=O)O)cn(-c4ccc(F)cc4)c3c2F)cc(C)n1 | > 430 µM | – |
| Cc1cc(-c2c(F)cc3c(=O)c(C(=O)[O-])cn(C(C)(C)C)c3c2F)cc(C)n1.[Na+] | 74 µM | – |
| Cc1cc(-c2c(F)c(F)c3c(=O)c(C(=O)O)cn(C4CC4)c3c2F)cc(C)n1 | 13 µM | – |
| CN1CCN(c2c(F)cc3c(=O)c(C(=O)O)cn(C4CC4)c3c2F)CC1 | 150 µM | – |
| Cc1cc(-c2c(F)cc3c(=O)c(C(=O)O)csc3c2F)cc(C)n1.Cl | > 140 µM | – |
| Cc1ccc(-c2c(F)cc3c(=O)c(C(=O)O)cn(C4CC4)c3c2F)c(C)n1 | 53 µM | – |
| Cc1cc(-c2c(F)cc3c(=O)cc(-c4ccccc4)n(C4CC4)c3c2F)cc(C)n1 | > 240 µM | – |
| COc1cc([C@@H]2c3cc4c(cc3[C@@H](O[C@@H]3O[C@@H]5CO[C@@H](C)O[C@H]5[C@H](O)[C@H]3O)[C@H]3COC(=O)[C@H]23)OCO4)cc(OC)c1O [ETOPOSIDE] | – | 0.3 µM |
| Cc1cc(-c2c(F)cc3c(=O)c(C(=O)O)cn(C4CC4)c3c2F)cc(C)n1 [WIN-57294] | 7.6 µM | 29 µM |

The next lines start with results.

| EC50 [1] | SMILES | IC50 [2] |
| --- | --- | --- |
| 6.2 µM | Cc1cc(-c2c(F)c(N)c3c(=O)c(C(=O)O)cn(C4CC4)c3c2F)cc(C)n1 | – |
| 17 µM | Cc1cc(-c2c(F)cc3c(=O)ccn(C4CC4)c3c2F)cc(C)n1 | – |
| 17 µM | O=C(O)c1cn(C2CC2)c2c(F)c(-c3ccncc3)c(F)cc2c1=O | – |
| > 300 µM | Cc1cc(-c2c(F)cc3c(O)c(C(=O)O)cnc3c2F)cc(C)n1 | – |
| 16 µM | Cc1cc(-c2c(F)cc3c(=O)cc(C)n(C4CC4)c3c2F)cc(C)n1 | – |
| 110 µM | CCn1cc(C(=O)O)c(=O)c2cc(F)c(-c3cc(C)nc(C)c3)c(F)c21 | – |
| > 420 µM | Cc1cc(-c2c(F)c(Sc3ccccc3)c3c(=O)c(C(=O)O)cn(C4CC4)c3c2F)cc(C)n1 | – |
| 1.2 µM | O=C(O)c1cn(C2CC2)c2c(F)c(-c3ccc(O)cc3)c(F)cc2c1=O | – |
| > 260 µM | Cc1cc(-c2c(F)cc3c(=O)c(C(=O)O)c(C)n(C4CC4)c3c2F)cc(C)n1 | – |
| 16 µM | Cc1cc(-c2c(F)cc3c(=O)c(C(=O)O)cn(C4CC4)c3c2F)ccn1 | – |
